Laboratory results reported in ChEMBL document CHEMBL2150978, “Phosphorodiamidates as a promising new phosphate prodrug motif for antiviral drug discovery: application to anti-HCV agents” (J Med Chem, 2011).

Columns and labels:
[1] = test system: Hepatitis C virus; experiment: Antiviral activity against Hepatitis C virus subtype 1b Con1 infected in human Huh7 cells assessed as inhibition of HCV replicon-encoded Renilla luciferase reporter activity after 72 hrs by HCV replicon assay; format: functional, organism-based, Hepacivirus hominis; details: Con1, Huh-7, 72 h
How it was run: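 Huh7 cells stably carrying a bicistronic subgenomic genotype 1b (Con1) replicon with Renilla luciferase reporter, seeded at 2 × 10⁴ cells/well the day before. Four-fold serial dilutions in growth medium, no-drug controls on each plate; 3 days at 37 °C, 5% CO₂. Luciferase reagent 20 min, then luminescence (RLU) read; EC₅₀ derived.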

[2] = Cytotoxicity against human HuH7 cells after 3 days; format: cell-based, Huh-7
How it was run: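 Huh7 replicon cells seeded at 2 × 10⁴ per well one day before dosing. Four-fold serial dilutions in growth medium, no-drug controls on each plate. Incubated 3 days at 37 °C, 5% CO₂. Viability read by CellTiter-Glo luminescence after 20 min with reagent.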

| Structure (SMILES) | EC50 [1] | EC90 [1] | CC50 at 72 h [2] |
| --- | --- | --- | --- |
| COc1nc(N)nc2c1ncn2[C@@H]1O[C@H](COP(=O)(N[C@@H](C)C(=O)OCCC(C)(C)C)N[C@@H](C)C(=O)OCCC(C)(C)C)[C@@H](O)[C@@]1(C)O (mixture of isomers) | 20 nM | 90 nM | 71000 nM |
| CCOc1nc(N)nc2c1ncn2[C@@H]1O[C@H](CO)[C@@H](O)[C@@]1(C)O | 9500 nM | 24500 nM | > 100000 nM |
| COc1nc(N)nc2c1ncn2[C@@H]1O[C@H](COP(=O)(N[C@@H](C)C(=O)OCc2ccccc2)N[C@@H](C)C(=O)OCc2ccccc2)[C@@H](O)[C@@]1(C)O (mixture of isomers) | 490 nM | 1600 nM | > 100000 nM |
| COc1nc(N)nc2c1ncn2[C@@H]1O[C@H](COP(=O)(N2CCOCC2)N2CCOCC2)[C@@H](O)[C@@]1(C)O (mixture of isomers) | > 100000 nM | > 100000 nM | > 100000 nM |
| COc1nc(N)nc2c1ncn2[C@@H]1O[C@H](COP(=O)(N[C@@H](CC(=O)OCc2ccccc2)C(=O)OCc2ccccc2)N[C@@H](CC(=O)OCc2ccccc2)C(=O)OCc2ccccc2)[C@@H](O)[C@@]1(C)O (mixture of isomers) | 610 nM | 1900 nM | > 100000 nM |
| COc1nc(N)nc2c1ncn2[C@@H]1O[C@H](COP(=O)(N[C@@H](CC(C)C)C(=O)OCc2ccccc2)N[C@@H](CC(C)C)C(=O)OCc2ccccc2)[C@@H](O)[C@@]1(C)O (mixture of isomers) | 380 nM | 1310 nM | 39000 nM |
| COc1nc(N)nc2c1ncn2[C@@H]1O[C@H](COP(=O)(NCC(=O)OCc2ccccc2)NCC(=O)OCc2ccccc2)[C@@H](O)[C@@]1(C)O (mixture of isomers) | 600 nM | 1800 nM | > 100000 nM |
| COc1nc(N)nc2c1ncn2[C@@H]1O[C@H](COP(=O)(N[C@@H](C)C(=O)OC(C)C)N[C@@H](C)C(=O)OC(C)C)[C@@H](O)[C@@]1(C)O (mixture of isomers) | 490 nM | 2100 nM | > 100000 nM |
| COc1nc(N)nc2c1ncn2[C@@H]1O[C@H](COP(=O)(N[C@H](C(=O)OCC(C)(C)C)c2ccccc2)N[C@H](C(=O)OCC(C)(C)C)c2ccccc2)[C@@H](O)[C@@]1(C)O (mixture of isomers) | 270 nM | 1500 nM | 24000 nM |
| COc1nc(N)nc2c1ncn2[C@@H]1O[C@H](COP(=O)(N[C@@H](C)C(=O)OCC(C)C)N[C@@H](C)C(=O)OCC(C)C)[C@@H](O)[C@@]1(C)O (mixture of isomers) | 70 nM | 260 nM | > 100000 nM |
| CCCCNP(=O)(NCCCC)OC[C@H]1O[C@@H](n2cnc3c(OC)nc(N)nc32)[C@](C)(O)[C@@H]1O (mixture of isomers) | 37800 nM | > 40000 nM | > 100000 nM |
| CCCCCNP(=O)(N[C@@H](C)C(=O)OCC(C)(C)C)OC[C@H]1O[C@@H](n2cnc3c(OC)nc(N)nc32)[C@](C)(O)[C@@H]1O (mixture of isomers) | 110 nM | 520 nM | > 100000 nM |
| COc1nc(N)nc2c1ncn2[C@@H]1O[C@H](COP(=O)(N[C@@H](C)C(=O)OC2CCCCC2)N[C@@H](C)C(=O)OC2CCCCC2)[C@@H](O)[C@@]1(C)O (mixture of isomers) | 50 nM | 190 nM | > 100000 nM |
| CCCOC(=O)[C@H](C)NP(=O)(N[C@@H](C)C(=O)OCCC)OC[C@H]1O[C@@H](n2cnc3c(OC)nc(N)nc32)[C@](C)(O)[C@@H]1O (mixture of isomers) | 280 nM | 1200 nM | > 100000 nM |
| COc1nc(N)nc2c1ncn2[C@@H]1O[C@H](COP(=O)(N[C@@H](C)C(=O)OCC2CC2)N[C@@H](C)C(=O)OCC2CC2)[C@@H](O)[C@@]1(C)O (mixture of isomers) | 210 nM | 660 nM | > 100000 nM |
| COc1nc(N)nc2c1ncn2[C@@H]1O[C@H](COP(=O)(N[C@@H](Cc2ccccc2)C(=O)OC2CCCCC2)N[C@@H](Cc2ccccc2)C(=O)OC2CCCCC2)[C@@H](O)[C@@]1(C)O (mixture of isomers) | 500 nM | 2000 nM | 25000 nM |
| COc1nc(N)nc2c1ncn2[C@@H]1O[C@H](COP(=O)(N[C@@H](C)C(=O)O[C@@H](C)c2ccccc2)N[C@@H](C)C(=O)O[C@@H](C)c2ccccc2)[C@@H](O)[C@@]1(C)O (mixture of isomers) | 490 nM | 1700 nM | 88000 nM |
| COc1nc(N)nc2c1ncn2[C@@H]1O[C@H](COP(=O)(N2CCC[C@H]2C(=O)OCC(C)(C)C)N2CCC[C@H]2C(=O)OCC(C)(C)C)[C@@H](O)[C@@]1(C)O (mixture of isomers) | 810 nM | 2000 nM | 56000 nM |
| COc1nc(N)nc2c1ncn2[C@@H]1O[C@H](COP(=O)(N[C@H](C(=O)N[C@@H](C)C(=O)OCC(C)(C)C)C(C)C)N[C@H](C(=O)N[C@@H](C)C(=O)OCC(C)(C)C)C(C)C)[C@@H](O)[C@@]1(C)O (mixture of isomers) | 540 nM | 2400 nM | > 100000 nM |
| COc1nc(N)nc2c1ncn2[C@@H]1O[C@H](COP(=O)(N[C@@H](CCSC)C(=O)OC2CCCCC2)N[C@@H](CCSC)C(=O)OC2CCCCC2)[C@@H](O)[C@@]1(C)O (mixture of isomers) | 600 nM | 2600 nM | 51000 nM |
| COc1nc(N)nc2c1ncn2[C@@H]1O[C@H](COP(=O)(Nc2cccc3ccccc23)N[C@@H](C)C(=O)OCC(C)(C)C)[C@@H](O)[C@@]1(C)O (mixture of isomers) | 130 nM | 560 nM | > 100000 nM |
| COc1nc(N)nc2c1ncn2[C@@H]1O[C@H](COP(=O)(N[C@H](C(=O)OC2CCCCC2)c2ccccc2)N[C@H](C(=O)OC2CCCCC2)c2ccccc2)[C@@H](O)[C@@]1(C)O (mixture of isomers) | 320 nM | 1800 nM | 18000 nM |
| COc1nc(N)nc2c1ncn2[C@@H]1O[C@H](COP(=O)(N[C@H](C(=O)OC2CCCCC2)C(C)C)N[C@H](C(=O)OC2CCCCC2)C(C)C)[C@@H](O)[C@@]1(C)O (mixture of isomers) | 2500 nM | 10000 nM | 20000 nM |
| COc1nc(N)nc2c1ncn2[C@@H]1O[C@H](COP(=O)(N[C@@H](C)C(=O)OCC(C)(C)C)N2CCCC2)[C@@H](O)[C@@]1(C)O (mixture of isomers) | 870 nM | 4000 nM | > 100000 nM |
| COc1nc(N)nc2c1ncn2[C@@H]1O[C@H](COP(=O)(N[C@@H](CC(C)C)C(=O)OCC(C)(C)C)N[C@@H](CC(C)C)C(=O)OCC(C)(C)C)[C@@H](O)[C@@]1(C)O (mixture of isomers) | 470 nM | 2400 nM | 27000 nM |
